From ChEMBL document CHEMBL4261631, “Synthetic thiosemicarbazones as a new class of Mycobacterium tuberculosis protein tyrosine phosphatase A inhibitors” (Bioorg Med Chem, 2018) come the findings set out here.

The target of the first test is T1, Low molecular weight protein-tyrosine phosphatase A (Mycobacterium tuberculosis, UniProt P9WIA1).
T1 sequence (P9WIA1 whole entry): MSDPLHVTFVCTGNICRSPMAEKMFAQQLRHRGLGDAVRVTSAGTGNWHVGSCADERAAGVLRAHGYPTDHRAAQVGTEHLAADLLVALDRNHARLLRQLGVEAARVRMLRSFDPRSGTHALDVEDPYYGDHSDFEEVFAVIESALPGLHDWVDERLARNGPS
As to the kind of experiment: Inhibition of recombinant Mycobacterium tuberculosis PtpA using p-nitrophenyl phosphate as substrate preincubated for 10 mins followed by substrate addition and measured every minute for 10 mins by UV-VIS spectrophotometric analysis. An outline of the steps:
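Recombinant Mtb PtpA at 50 nM in 20 mM imidazole pH 7.0, premixed with inhibitor (0.5–50 µM, DMSO ≤4% v/v) 10 min at 37 °C. Started with 10 mM pNPP. A410 read each min for 10 min at 37 °C. Residual activity from 7 min minus 2 min absorbance versus no-inhibitor wells. IC50 by linear regression of % inhibition versus concentration. Triplicate, mean ± SD of three experiments.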
For `COc1ccc(/C=N/NC(=S)Nc2cccc3ccccc23)cc1OC`, the half-maximal inhibitory concentration (IC50) (commonly the concentration that gives 50% inhibition) stood at 18.2 µM.
Still for that read-out and setting: the figure for `S=C(N/N=C/c1ccc2ccccc2c1)Nc1cccc2ccccc12` is 23.7 µM; for `COc1ccc(NC(=S)N/N=C/c2ccc([N+](=O)[O-])cc2)cc1` it is 15.1 µM; for `S=C(N/N=C/c1ccc2c(c1)OCO2)Nc1cccc2ccccc12` it is 17.8 µM.
`S=C(N/N=C/c1ccc(Cl)c(Cl)c1)Nc1cccc2ccccc12`: the IC50 amounted to 13.4 µM.

In the next test the target is T2, Low molecular weight protein-tyrosine phosphatase A (Mycobacterium tuberculosis) (UniProt P9WIA1).
T2 sequence (whole entry): T1 sequence (P9WIA1 whole entry)
The experiment in a line: Inhibition of recombinant Mycobacterium tuberculosis PtpA at 25 uM using p-nitrophenyl phosphate as substrate preincubated for 10 mins followed by substrate addition and measured every minute for 10 mins by UV-VIS spectrophotometric analysis. An outline of the steps:
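Single-point screen at 25 µM final (from 1 mM DMSO stock, 2.5% DMSO final). 50 nM recombinant Mtb PtpA in 20 mM imidazole pH 7.0, premixed with compound 10 min at 37 °C. Reaction started with 10 mM pNPP. A410 read each min for 10 min at 37 °C. Residual activity from absorbance difference 7 min minus 2 min versus no-inhibitor wells. Triplicate.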
As to `COc1ccc(NC(=S)N/N=C/c2cc(OC)ccc2OC)cc1`, the inhibition (as a rule, the drop in the measured response relative to a control, in per cent) was determined as 0%.
Still for that read-out and setting: to `COc1ccc(/C=N/NC(=S)Nc2cccc3ccccc23)cc1OC` belongs 64.5%; to `S=C(N/N=C/c1ccc2ccccc2c1)Nc1cccc2ccccc12`, 67.7%; to `COc1ccc(NC(=S)N/N=C/c2ccc([N+](=O)[O-])cc2)cc1`, 64.4%.
Turning to `S=C(N/N=C/c1ccc(Cl)cc1)Nc1cccc2ccccc12`, the inhibition turned out to be 0%.
Same read-out and setting: the figure for `COc1ccc(NC(=S)N/N=C/c2ccc3ccccc3c2)cc1` is 23.7%.
For `COc1cc(/C=N/NC(=S)Nc2cccc3ccccc23)cc(OC)c1OC`, the inhibition was 0%.
On to `COc1ccc(/C=N/NC(=S)Nc2ccc(C)cc2)cc1`, for which the inhibition worked out at 8.9%.
For `COc1ccc(NC(=S)N/N=C/c2cc(OC)c(OC)c(OC)c2)cc1`, the inhibition came out at 0%.
The same measure, in the same setting: the figure for `COc1ccc(OC)c(/C=N/NC(=S)Nc2ccc(C)cc2)c1` is 2.8%.
The same measure, in the same setting: the figure for `COc1ccc(NC(=S)N/N=C/c2ccc(C)cc2)cc1` is 0%; for `COc1ccc(/C=N/NC(=S)Nc2cccc3ccccc23)cc1` it is 22.6%; for `Cc1ccc(NC(=S)N/N=C/c2ccc([N+](=O)[O-])cc2)cc1` it is 37.2%.
Still for that read-out and setting: the figure for `S=C(N/N=C/c1cccc2ccccc12)Nc1cccc2ccccc12` is 10.3%; for `Cc1ccc(NC(=S)N/N=C/c2ccc3ccccc3c2)cc1` it is 29.3%; for `COc1cc(/C=N/NC(=S)Nc2cccc3ccccc23)ccc1O` it is 0%.
`COc1ccc(NC(=S)N/N=C/c2ccccc2[N+](=O)[O-])cc1`: the inhibition came out at 0%.
Take `COc1ccc(NC(=S)N/N=C/c2ccc3c(c2)OCO3)cc1`: the inhibition is 0%.
As to `COc1ccc(NC(=S)N/N=C/c2ccccc2)cc1`, the inhibition was found to be 0%.
Turning to `COc1ccc(/C=N/NC(=S)Nc2ccc(C)cc2)cc1OC`, the inhibition was determined as 6.6%.
Consider `COc1cc(/C=N/NC(=S)Nc2ccc(C)cc2)ccc1O`, for which the inhibition is 8.8%.
On the same count and under the same terms, to `COc1ccc(NC(=S)N/N=C/c2ccc(OC)c(OC)c2)cc1` belongs 0%; to `COc1ccc(OC)c(/C=N/NC(=S)Nc2cccc3ccccc23)c1`, 44.2%.
Consider `COc1ccc(NC(=S)N/N=C/c2ccc(N(C)C)cc2)cc1`, for which the inhibition is 3.9%.
As to `CN(C)c1ccc(/C=N/NC(=S)Nc2cccc3ccccc23)cc1`, the inhibition worked out at 51.6%.
Consider `Cc1ccc(NC(=S)N/N=C/c2ccc(-c3ccccc3)cc2)cc1`, for which the inhibition worked out at 26.3%.
Still for that read-out and setting: the figure for `S=C(N/N=C/c1ccc2c(c1)OCO2)Nc1cccc2ccccc12` is 62.6%; for `COc1ccc(NC(=S)N/N=C/c2ccc(-c3ccccc3)cc2)cc1` it is 41.2%; for `Cc1ccc(NC(=S)N/N=C/c2ccc3c(c2)OCO3)cc1` it is 25.9%.
Still for that read-out and setting: to `Cc1ccc(NC(=S)N/N=C/c2ccc(Cl)c(Cl)c2)cc1` belongs 23.4%; to `Cc1ccc(NC(=S)N/N=C/c2ccc(Cl)cc2)cc1`, 4.9%.
Still for that read-out and setting: to `COc1ccc(/C=N/NC(=S)Nc2ccc(OC)cc2)cc1` belongs 0%.
In the case of `COc1ccc(NC(=S)N/N=C/c2ccc(O)c(OC)c2)cc1`, the inhibition was 6.6%.
Same read-out and setting: the figure for `Cc1ccc(NC(=S)N/N=C/c2ccc(N(C)C)cc2)cc1` is 35.4%; for `Cc1ccc(NC(=S)N/N=C/c2ccccc2[N+](=O)[O-])cc1` it is 21.6%; for `Cc1ccc(NC(=S)N/N=C/c2ccccc2)cc1` it is 16.6%.
As to `COc1ccc(NC(=S)N/N=C/c2ccc(Cl)c(Cl)c2)cc1`, the inhibition was found to be 21.4%.
With `Cc1ccc(/C=N/NC(=S)Nc2ccc(C)cc2)cc1`, the inhibition was 0.7%.
The same measure, in the same setting: to `Cc1ccc(NC(=S)N/N=C/c2cccc3ccccc23)cc1` belongs 33.7%; to `COc1ccc(NC(=S)N/N=C/c2ccc(Cl)cc2)cc1`, 1%.
On to `COc1ccc(NC(=S)N/N=C/c2cccc3ccccc23)cc1`, for which the inhibition stood at 22.7%.
`S=C(N/N=C/c1ccc(Cl)c(Cl)c1)Nc1cccc2ccccc12`: the inhibition was 83.7%.
On the same count and under the same terms, to `S=C(N/N=C/c1ccccc1)Nc1cccc2ccccc12` belongs 58.1%; to `COc1cc(/C=N/NC(=S)Nc2ccc(C)cc2)cc(OC)c1OC`, 0%.
`O=[N+]([O-])c1ccccc1/C=N/NC(=S)Nc1cccc2ccccc12`: the inhibition was 52.4%.
